Results published in ChEMBL document CHEMBL5724801, “EUbOPEN Chemogenomics Library - Multiplex” (2024).
“And” between values parts separate entries of the source, which are not always exact repeats. Equal values may be shown once.

System: U2OS
Experiment: Multiplex assay against U2OS
Type: toxicity, cell-based
Settings: human
Procedure, shortened: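 Compound was added to live cells that had been stained at seeding with Hoechst33342, BioTracker Green Microtubule Cytoskeleton Dye, MitoTracker Red and Annexin V Alexa Fluor 680, and imaging followed on a CQ1 microscope at 37°C and 5% CO2. CellPathfinder machine-learning gating divided cells into Hoechst high-intensity objects or normal cells, normal cells into healthy, pyknosed or fragmented nuclei, and pyknosed cells into mitotic or apoptotic. Tubulin, mitochondrial-mass and membrane-permeability phenotypes are per cents of healthy-nucleus cells.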

[1] = 12 h, 1 µM, compound concentration 1 uM
[2] = 12 h, 10 µM, compound concentration 10 uM
[3] = 24 h, 1 µM, compound concentration 1 uM
[4] = 24 h, 10 µM, compound concentration 10 uM
[5] = 48 h, 1 µM, compound concentration 1 uM
[6] = 48 h, 10 µM, compound concentration 10 uM

Cc1cc(Nc2ncc(Cl)c(Nc3ccccc3S(=O)(=O)C(C)C)n2)c(OC(C)C)cc1C1CCNCC1 [CERITINIB]
Population Apoptotic (%) [1]: 28.57% and 18.75% | Population Fragmented Nuclei (%) [1]: 3.31% and 3.57% | Population Healthy Nuclei (%) [1]: 78.68% and 58.33% | Population Hoechst High Intensity Objects (%) [1]: 0% | Population Membrane Permeable-Phenotype (%) [1]: 17.76% and 17.35% | Population Mitotic Cells (%) [1]: 71.43% and 81.25% | Population Normal (%) [1]: 100% | Population Pyknosed Nuclei (%) [1]: 18.01% and 38.1% | Population Tubulin-Different-Phenotype (%) [1]: 40.65% and 72.45% | Total Cell Count [1]: 272 and 168 | Population Apoptotic (%) [2]: 77.85% and 68.91% | Population Fragmented Nuclei (%) [2]: 0.93% and 0.8% | Population Healthy Nuclei (%) [2]: 3.43% and 4% | Population Hoechst High Intensity Objects (%) [2]: 0% | Population Membrane Permeable-Phenotype (%) [2]: 36.36% and 80% | Population Mitochondria Different-Phenotype (%) [2]: 0% | Population Mitotic Cells (%) [2]: 22.15% and 31.09% | Population Normal (%) [2]: 100% | Population Pyknosed Nuclei (%) [2]: 95.64% and 95.2% | Population Tubulin-Different-Phenotype (%) [2]: 72.73% and 60% | Total Cell Count [2]: 321 and 125 | Population Apoptotic (%) [3]: 29.58% and 27.12% | Population Fragmented Nuclei (%) [3]: 2.58% and 2.73% | Population Healthy Nuclei (%) [3]: 77.08% and 65.03% | Population Hoechst High Intensity Objects (%) [3]: 0.29% and 0% | Population Membrane Permeable-Phenotype (%) [3]: 4.09% and 6.72% | Population Mitotic Cells (%) [3]: 70.42% and 72.88% | Population Normal (%) [3]: 99.71% and 100% | Population Pyknosed Nuclei (%) [3]: 20.34% and 32.24% | Population Tubulin-Different-Phenotype (%) [3]: 29% and 47.06% | Total Cell Count [3]: 350 and 183 | Population Apoptotic (%) [4]: 83.51% and 81.55% | Population Fragmented Nuclei (%) [4]: 1.89% and 2.42% | Population Healthy Nuclei (%) [4]: 6.6% and 14.52% | Population Hoechst High Intensity Objects (%) [4]: 0% | Population Membrane Permeable-Phenotype (%) [4]: 23.81% and 50% | Population Mitochondria Different-Phenotype (%) [4]: 9.52% and 5.56% | Population Mitotic Cells (%) [4]: 16.49% and 18.45% | Population Normal (%) [4]: 100% | Population Pyknosed Nuclei (%) [4]: 91.51% and 83.06% | Population Tubulin-Different-Phenotype (%) [4]: 71.43% and 33.33% | Total Cell Count [4]: 318 and 124 | Population Apoptotic (%) [5]: 50% and 61.97% | Population Fragmented Nuclei (%) [5]: 3.8% and 3.81% | Population Healthy Nuclei (%) [5]: 77.4% and 62.38% | Population Hoechst High Intensity Objects (%) [5]: 0.2% and 0% | Population Membrane Permeable-Phenotype (%) [5]: 1.55% and 4.58% | Population Mitotic Cells (%) [5]: 50% and 38.03% | Population Normal (%) [5]: 99.8% and 100% | Population Pyknosed Nuclei (%) [5]: 18.8% and 33.81% | Total Cell Count [5]: 501 and 210 | Population Apoptotic (%) [6]: 89.1% and 93.88% | Population Fragmented Nuclei (%) [6]: 2.94% and 5.04% | Population Healthy Nuclei (%) [6]: 46.08% and 53.78% | Population Hoechst High Intensity Objects (%) [6]: 0% | Population Mitochondria Different-Phenotype (%) [6]: 7.09% and 10.94% | Population Mitotic Cells (%) [6]: 10.9% and 6.12% | Population Normal (%) [6]: 100% | Population Pyknosed Nuclei (%) [6]: 50.98% and 41.18% | Population Tubulin-Different-Phenotype (%) [6]: 46.1% and 31.25% | Total Cell Count [6]: 306 and 119

CCCN1CCC[C@@H]2Cc3n[nH]cc3C[C@H]21.Cl [QUINPIROLE HYDROCHLORIDE]
Population Apoptotic (%) [1]: 71% and 61% | Population Fragmented Nuclei (%) [1]: 31% and 21% | Population Healthy Nuclei (%) [1]: 60% and 67% | Population Hoechst High Intensity Objects (%) [1]: 2% and 0% | Population Membrane Permeable-Phenotype (%) [1]: 7% and 2% | Population Mitochondria Different-Phenotype (%) [1]: 1% | Population Mitotic Cells (%) [1]: 28% and 38% | Population Normal (%) [1]: 97% and 100% | Population Pyknosed Nuclei (%) [1]: 8% and 11% | Population Tubulin-Different-Phenotype (%) [1]: 3% and 2% | Total Cell Count [1]: 265 and 118 | Population Apoptotic (%) [2]: 58% and 100% | Population Fragmented Nuclei (%) [2]: 19% and 9% | Population Healthy Nuclei (%) [2]: 72% and 85% | Population Hoechst High Intensity Objects (%) [2]: 1% and 2% | Population Membrane Permeable-Phenotype (%) [2]: 2% and 6% | Population Mitochondria Different-Phenotype (%) [2]: 0% and 5% | Population Normal (%) [2]: 98% and 97% | Population Pyknosed Nuclei (%) [2]: 7% and 4% | Population Tubulin-Different-Phenotype (%) [2]: 1% and 2% | Total Cell Count [2]: 228 and 126 | Population Apoptotic (%) [3]: 68% and 77% | Population Fragmented Nuclei (%) [3]: 27% and 18% | Population Healthy Nuclei (%) [3]: 64% and 68% | Population Hoechst High Intensity Objects (%) [3]: 1% and 0% | Population Membrane Permeable-Phenotype (%) [3]: 4% | Population Mitochondria Different-Phenotype (%) [3]: 3% and 4% | Population Mitotic Cells (%) [3]: 31% and 22% | Population Normal (%) [3]: 98% and 100% | Population Pyknosed Nuclei (%) [3]: 7% and 13% | Population Tubulin-Different-Phenotype (%) [3]: 3% and 4% | Total Cell Count [3]: 299 and 138 | Population Apoptotic (%) [4]: 88% and 92% | Population Fragmented Nuclei (%) [4]: 13% and 9% | Population Healthy Nuclei (%) [4]: 80% and 82% | Population Hoechst High Intensity Objects (%) [4]: 2% and 0% | Population Membrane Permeable-Phenotype (%) [4]: 2% and 0% | Population Mitochondria Different-Phenotype (%) [4]: 0% and 1% | Population Mitotic Cells (%) [4]: 11% and 7% | Population Normal (%) [4]: 97% and 99% | Population Pyknosed Nuclei (%) [4]: 6% and 8% | Population Tubulin-Different-Phenotype (%) [4]: 1% and 0% | Total Cell Count [4]: 281 and 163 | Population Apoptotic (%) [5]: 75% and 78% | Population Fragmented Nuclei (%) [5]: 19% and 17% | Population Healthy Nuclei (%) [5]: 74% and 69% | Population Hoechst High Intensity Objects (%) [5]: 1% and 3% | Population Membrane Permeable-Phenotype (%) [5]: 4% | Population Mitochondria Different-Phenotype (%) [5]: 1% and 5% | Population Mitotic Cells (%) [5]: 25% and 21% | Population Normal (%) [5]: 98% and 96% | Population Pyknosed Nuclei (%) [5]: 6% and 13% | Population Tubulin-Different-Phenotype (%) [5]: 2% | Total Cell Count [5]: 425 and 180 | Population Apoptotic (%) [6]: 86% and 91% | Population Fragmented Nuclei (%) [6]: 11% and 12% | Population Healthy Nuclei (%) [6]: 78% | Population Hoechst High Intensity Objects (%) [6]: 3% and 1% | Population Membrane Permeable-Phenotype (%) [6]: 4% and 6% | Population Mitochondria Different-Phenotype (%) [6]: 1% and 4% | Population Mitotic Cells (%) [6]: 13% and 8% | Population Normal (%) [6]: 96% and 98% | Population Pyknosed Nuclei (%) [6]: 9% | Population Tubulin-Different-Phenotype (%) [6]: 3% and 2% | Total Cell Count [6]: 386 and 251

O=C(NCCN1CCC(n2c(=O)[nH]c3cc(Cl)ccc32)CC1)c1ccc(F)cc1 [HALOPEMIDE]
Population Apoptotic (%) [1]: 95% and 50% | Population Fragmented Nuclei (%) [1]: 24% and 13% | Population Healthy Nuclei (%) [1]: 65% and 79% | Population Hoechst High Intensity Objects (%) [1]: 1% and 0% | Population Membrane Permeable-Phenotype (%) [1]: 6% and 7% | Population Mitochondria Different-Phenotype (%) [1]: 1% and 2% | Population Normal (%) [1]: 98% and 100% | Population Pyknosed Nuclei (%) [1]: 10% and 7% | Population Tubulin-Different-Phenotype (%) [1]: 2% and 3% | Total Cell Count [1]: 209 and 105 | Population Apoptotic (%) [2]: 68% and 61% | Population Fragmented Nuclei (%) [2]: 19% and 12% | Population Healthy Nuclei (%) [2]: 65% and 78% | Population Hoechst High Intensity Objects (%) [2]: 4% and 1% | Population Membrane Permeable-Phenotype (%) [2]: 23% and 26% | Population Mitochondria Different-Phenotype (%) [2]: 11% and 32% | Population Mitotic Cells (%) [2]: 31% and 38% | Population Normal (%) [2]: 95% and 98% | Population Pyknosed Nuclei (%) [2]: 15% and 8% | Population Tubulin-Different-Phenotype (%) [2]: 15% and 27% | Total Cell Count [2]: 244 and 152 | Population Apoptotic (%) [3]: 91% and 81% | Population Fragmented Nuclei (%) [3]: 22% and 15% | Population Healthy Nuclei (%) [3]: 68% and 72% | Population Hoechst High Intensity Objects (%) [3]: 1% and 0% | Population Membrane Permeable-Phenotype (%) [3]: 6% and 10% | Population Mitochondria Different-Phenotype (%) [3]: 1% and 3% | Population Mitotic Cells (%) [3]: 8% and 18% | Population Normal (%) [3]: 98% and 99% | Population Pyknosed Nuclei (%) [3]: 9% and 12% | Population Tubulin-Different-Phenotype (%) [3]: 1% and 8% | Total Cell Count [3]: 241 and 132 | Population Apoptotic (%) [4]: 75% and 63% | Population Fragmented Nuclei (%) [4]: 17% and 16% | Population Healthy Nuclei (%) [4]: 64% and 71% | Population Hoechst High Intensity Objects (%) [4]: 2% and 3% | Population Membrane Permeable-Phenotype (%) [4]: 15% and 26% | Population Mitochondria Different-Phenotype (%) [4]: 10% and 23% | Population Mitotic Cells (%) [4]: 25% and 36% | Population Normal (%) [4]: 97% and 96% | Population Pyknosed Nuclei (%) [4]: 18% and 12% | Population Tubulin-Different-Phenotype (%) [4]: 7% and 21% | Total Cell Count [4]: 271 and 159 | Population Apoptotic (%) [5]: 68% and 95% | Population Fragmented Nuclei (%) [5]: 16% and 17% | Population Healthy Nuclei (%) [5]: 75% and 69% | Population Hoechst High Intensity Objects (%) [5]: 2% and 1% | Population Membrane Permeable-Phenotype (%) [5]: 4% and 9% | Population Mitochondria Different-Phenotype (%) [5]: 2% and 5% | Population Normal (%) [5]: 97% and 98% | Population Pyknosed Nuclei (%) [5]: 7% and 12% | Population Tubulin-Different-Phenotype (%) [5]: 2% and 6% | Total Cell Count [5]: 337 and 187 | Population Apoptotic (%) [6]: 81% and 77% | Population Fragmented Nuclei (%) [6]: 15% and 13% | Population Healthy Nuclei (%) [6]: 69% and 67% | Population Hoechst High Intensity Objects (%) [6]: 3% and 6% | Population Membrane Permeable-Phenotype (%) [6]: 10% and 16% | Population Mitochondria Different-Phenotype (%) [6]: 5% and 12% | Population Mitotic Cells (%) [6]: 18% and 22% | Population Normal (%) [6]: 96% and 93% | Population Pyknosed Nuclei (%) [6]: 14% and 18% | Population Tubulin-Different-Phenotype (%) [6]: 5% and 6% | Total Cell Count [6]: 382 and 197
